# Screens deposited in PubChem BioAssay by several laboratories.
# HER2 expr 66K – Her2 kinase expression inhibition; 0.69% of 65,000 active; SKBR-3 HER2 protein level, AlphaScreen, 18-24 h; active compounds read low; P04626; HER2 level % of control, % at 10 µM;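 active = HER2 level under 5% of the carrier-only control; inconclusive = no clear call, values can overlap the other calls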;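 also: lower value means stronger loss of Her2 protein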
# HEK293 NFkB inh – lowers PMA/ionomycin-induced NF-kB signal in HEK293 cells | HEK-293 NF-kB luciferase reporter, luminescence | inhibition, % at 3 µM | 0.21% of 62,000 active;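 active = inhibition above the mean of all tested compounds plus 3 SD, cut at about 40% in these data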
#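 System: NF-kB luciferase reporter HEK-293 cells | Replication: Single test | Control set: DMSO vs reference inhibitor | Evaluation: % inhibition | Schedule: 1 h pretreatment, 16 h stimulation, 37 °C | Probe or stimulus: PMA with ionomycin | Compound dosing: One dose, 3 µM | Detection: Luciferase luminescence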
# DUSP1 inh – blocks human MKP-1 phosphatase activity. inhibition, %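 (compounds tested at a single concentration somewhere between 10 and 100 µM)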. P28562. AID 374. recombinant MKP-1, OMFP hydrolysis fluorescence. 0.15% of 65,000 active;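 active = inhibition above about 50%, limit read from the data; inconclusive = inhibition over screen mean plus 3 SD, below that limit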
# M1 ag – activates the M1 muscarinic receptor | CHO-M1 cells, Fluo-4 calcium fluorescence, agonist mode; active compounds read high | B-score at 10 µM | 3% of 64,000 active | AID 626;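 active = fluorescence rise, raw or as B-score row- and column-corrected plate score, outside the 99.7% band of its plate's samples, either direction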
# Cdc25B block – inhibitors of human Cdc25B phosphatase; inhibition, %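 (compounds tested at 10 µM final in the well)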; recombinant Cdc25B, OMFP fluorescence Ex485/Em525; 0.1% of 65,000 active; in the data active = inhibition above about 50%
# M1 antag – blocks the rat M1 muscarinic receptor response to acetylcholine | CHO-M1 cells, Fluo-4 calcium, ACh EC80 antagonist mode; active compounds read low | 3.4% of 64,000 active | B-score at 10 µM;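 active = calcium fluorescence response, raw or row-and-column corrected B-score, differing from the plate sample mean either way at a set confidence level, mostly lower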
# M1 ag confirm – rat M1 muscarinic agonism, confirmation; CHO-M1 cells, Fluo-4 calcium fluorescence, agonist mode; actives lie on both sides; shares compounds with M1 ag; 19% of 1,700 active; fluorescence change (max-min) at 10 µM; AID 1488;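 active = fluorescence change differs from the solvent-only DMSO control mean at a set confidence level in both duplicate runs; inconclusive = differs from solvent-only control mean in just one of two runs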;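 also: an EC20 dose of acetylcholine follows compound addition during the same imaging run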
# M4 agonist ctr – counter-screen for M1 agonists: activity at rat M4 receptor; shares compounds with M1 ag; CHO M4/Gqi5 cells, Fluo-4 calcium fluorescence, agonist mode; actives lie on both sides; fluorescence change (max-min) at 10 µM; 9% of 1,700 active; AID 1741;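 active = fluorescence change differing from the plate's solvent-only control wells at 99.7% confidence in both duplicates, whether higher or lower; inconclusive = differs from solvent controls in only one of two duplicates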
# Target sequence (P08485 whole entry, looked up): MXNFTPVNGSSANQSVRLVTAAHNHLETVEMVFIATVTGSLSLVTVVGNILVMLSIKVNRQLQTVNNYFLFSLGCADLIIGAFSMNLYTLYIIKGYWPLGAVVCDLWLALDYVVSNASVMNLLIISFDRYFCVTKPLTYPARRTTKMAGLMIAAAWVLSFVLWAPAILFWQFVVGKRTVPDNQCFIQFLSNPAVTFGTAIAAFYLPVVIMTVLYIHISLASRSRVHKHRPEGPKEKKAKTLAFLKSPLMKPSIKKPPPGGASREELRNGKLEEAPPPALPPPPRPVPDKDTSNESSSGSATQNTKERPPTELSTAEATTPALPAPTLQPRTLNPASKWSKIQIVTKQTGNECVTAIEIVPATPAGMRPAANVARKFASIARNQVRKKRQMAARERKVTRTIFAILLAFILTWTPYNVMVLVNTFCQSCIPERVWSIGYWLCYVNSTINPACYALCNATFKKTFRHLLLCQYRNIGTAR
# Hits are given with their value; i = inactive; ? = inconclusive; nt = not tested or not shown. Only some compounds are listed: those with a hit (about 6.8% of all), similar ones and a draw of the others.
SMILES,HER2 expr 66K,HEK293 NFkB inh,DUSP1 inh,M1 ag,Cdc25B block,M1 antag,M1 ag confirm,M4 agonist ctr
CCOC(=O)C1CCCN(Cc2cc(Br)c(OC)cc2OC)C1 (configuration not stated),i,i,i,7.86,i,i,i,?
Cc1ccc(S(=O)(=O)N2CCN(C(=O)c3cc(=O)[nH]c4ccccc34)CC2)c(C)c1,i,i,i,4.7,i,i,i,i
CC(C)NC(=O)c1cnc(N2CCN(c3ccccn3)CC2)c2ccccc12,i,i,i,5.8,i,i,i,i
CCOC(=O)C1CCCN(Cc2cc(OC)c(O)c(OC)c2)C1 (configuration not stated),i,i,i,3.21,i,i,59.9,i
CC(=O)c1sc2nc(-c3cccs3)cc(C(F)(F)F)c2c1N,-2.8,i,i,97.7,i,i,123,i
CCc1nnc(NC(=O)CCC(=O)N2CCN(CCOc3ccc(C)cc3)CC2)s1,i,i,i,5.1,i,i,i,i
COc1cc(C2C3CN(C)CC=C3C(C#N)=C(N)C2(C#N)C#N)ccc1OC(C)C (configuration not stated),i,i,i,5.07,i,i,i,i
CCN(CC)S(=O)(=O)c1ccc(C(=O)OCn2nnc3ccccc3c2=O)cc1,i,i,i,6.24,i,i,i,?
COc1ccc(-c2cc(C(F)(F)F)nc(N3CCCCCC3)n2)cc1,i,i,i,4.59,i,i,i,?
Oc1c(C(c2ccccc2)N2CCc3ccccc3C2)sc2ncnn12 (configuration not stated),i,i,i,i,i,i,nt,nt
COc1ccc(-c2cc(C(F)(F)F)nc(N3CCN(C)CC3)n2)cc1,i,i,i,nt,i,nt,nt,nt
CCN(C(=O)c1cnc(N2CCN(c3ncccn3)CC2)c2ccccc12)c1cccc(Cl)c1,i,i,i,3.3,i,i,i,?
COc1ccccc1N1CCN(C(=O)CSc2ncccc2-c2nc3ccccc3[nH]2)CC1,i,i,i,13,i,i,?,i
O=C(NC1(C(F)(F)F)C(=O)Nc2c1c(=O)[nH]c(=O)n2Cc1ccco1)C1CC1 (configuration not stated),i,i,i,i,i,i,nt,nt
Cc1cnc(-c2nnc(N(C)C(=O)C3CCCO3)s2)cn1 (configuration not stated),i,i,i,-1.74,i,i,i,i
COc1cc2c(cc1OC)C(COc1ccc3c(C)cc(=O)oc3c1)N(C(=O)c1ccco1)CC2 (configuration not stated),i,i,nt,i,nt,i,nt,nt
CC(C)N1CC=C2C(C#N)=C(N)C(C#N)(C#N)C(c3ccccc3)C2C1 (configuration not stated),i,nt,i,225,i,i,427,400
CC(C)Oc1cccc(-c2cc(C(=O)N3CCN(S(C)(=O)=O)CC3)c3ccccc3n2)c1,i,i,i,3.65,i,i,?,i
COc1ccc2oc(-c3ccccc3)c(C(=O)N3CCOCC3)c2c1,i,i,i,3.99,i,i,i,i
CCOC(=O)C1CCCN(Cc2cc(Br)ccc2OC)C1 (configuration not stated),i,i,i,nt,i,nt,nt,nt
c1ccc2c(c1)C(=NCC1CCCO1)NC2=NCC1CCCO1 (configuration not stated),i,i,i,i,i,i,nt,nt
CSc1nsc(SCc2ccc(F)cc2)n1,i,i,i,i,i,i,nt,nt
O=C(c1cc2ccccc2oc1=O)N(Cc1ccco1)CC1CCCO1 (configuration not stated),i,i,i,i,i,i,nt,nt
CCN(CC)c1ccc2c(C)c(-c3ccc(N)cc3)c(=O)oc2c1,i,nt,i,i,i,i,nt,nt
CCCCn1c(SCC(=O)N2CCOCC2)nnc1-c1cccs1,i,i,i,i,i,i,nt,nt
SMILES,HER2 expr 66K,HEK293 NFkB inh,DUSP1 inh,M1 ag,Cdc25B block,M1 antag,M1 ag confirm,M4 agonist ctr
COc1cccc(/C=C2/CN(C)CC3=C2OC(N)=C(C#N)C3c2cccc(OC)c2)c1 (configuration not stated),i,nt,i,i,i,i,nt,nt
CN(C)c1ccc(C(=O)C(O)c2ccc(C(C)(C)C)cc2)cc1 (configuration not stated),i,i,i,i,i,i,nt,nt
CCOC(=O)N1CCN(CC(O)COc2ccccc2C(C)C)CC1 (configuration not stated),i,i,i,13,i,i,65,i
CC(=O)c1c(C)[nH]c(C(=O)NCCc2cccc(C)c2)c1C,i,i,i,-2.41,i,i,?,?
Cc1cc(N2CCN(c3nc4ccccc4s3)CC2)n2ncnc2n1,i,i,i,3.61,i,i,i,?
Nc1cccc(C(=O)O)c1,i,nt,i,i,i,i,nt,nt
O=C(c1cnc(N2CCN(c3ncccn3)CC2)c2ccccc12)N1CCN(c2ncccn2)CC1,i,i,i,11,i,i,i,i
COc1ccc(-c2onc3ccc(Cl)cc23)cc1OC,i,i,i,i,i,i,nt,nt
COC(=O)c1cccc(C(=O)Nc2cnc3ccccc3c2)n1,i,i,i,3.7,i,i,i,?
Nc1nc2n(n1)C(c1ccco1)CC(c1ccccc1)N2 (configuration not stated),i,i,i,i,i,i,nt,nt
Cc1cccc(OCCCCCn2ccnc2)c1,i,i,i,4.5,i,i,i,i
COCC(=O)N(C)c1nnc(-c2cnc(C)cn2)s1,i,i,i,i,i,i,nt,nt
N#Cc1c(NCCO)nc(NCc2ccccc2)c2c1CCN(Cc1ccccc1)C2,i,i,i,3.3,i,i,i,i
O=C(COc1cc(Cl)c(Cl)cc1Cl)Nn1cnnc1,i,i,i,i,i,i,nt,nt
Cc1ccc2c(c1)c(-c1ccccc1)nc1nncn12,i,i,i,i,i,i,nt,nt
Cc1cc2oc(=O)cc(CN3CCN(Cc4ccc5c(c4)OCO5)CC3)c2cc1C,i,i,i,i,i,i,nt,nt
C=CCc1ccccc1OCC(O)CN1CCN(Cc2ccc3c(c2)OCO3)CC1 (configuration not stated),i,i,i,6.9,i,-5.4,i,i
CCCOc1nc2c(c(=O)n(C)c(=O)n2C)n1Cc1cccc2ccccc12,i,i,i,3.61,i,i,?,i
O=C(c1ccco1)N1CCN(CC(=O)N2c3ccccc3CCc3ccccc32)CC1,i,i,i,i,i,i,nt,nt
COc1ccc(OC)c(S(=O)(=O)Nc2ccc(C(N)=O)cc2)c1,i,i,i,i,i,i,nt,nt
CCOC(=O)N1CCN(CC(O)COc2ccccc2C(C)CC)CC1 (configuration not stated),i,i,i,i,i,i,nt,nt
